Compound activity: PubChem BioAssay, several laboratories
TCR-CD3 inh: human TCR-CD3 binding inhibition | TAMRA-labeled TCR probe fluorescence, biochemical | inhibition, % at 9.4 µM | actives 0.37% (n = 360,000) | AID 651800; in the data active = inhibition above about 19%;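 note: recombinant mutant TCR 2C K166C tagged with TAMRA read by polarization; 0% = receptor in buffer alone and 100% = receptor with positive control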
ATG4B inhibitor: inhibitors of human ATG4B cysteine protease. ATG4B cleavage of LC3-PLA2, NBD-HPC fluorescence, 1 h. AID 504462. inhibition, % at 8.33 µM. Q9Y4P1. actives 0.51% (n = 340,000); in the data active = inhibition above about 40%
ABHD4 inh: inhibitors of mouse ABHD4; purified mABHD4, FP-Rh probe fluorescence polarization; inhibition, % at 8.92 µM; actives 0.54% (n = 370,000); AID 720543;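 active = inhibition exceeding the mean over every tested compound plus 3 SD, cut at about 30% in these data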;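 note: 0% = plate median of compound wells and 100% = S159A mutant with DMSO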
Target sequence (Q8VD66 whole entry, looked up): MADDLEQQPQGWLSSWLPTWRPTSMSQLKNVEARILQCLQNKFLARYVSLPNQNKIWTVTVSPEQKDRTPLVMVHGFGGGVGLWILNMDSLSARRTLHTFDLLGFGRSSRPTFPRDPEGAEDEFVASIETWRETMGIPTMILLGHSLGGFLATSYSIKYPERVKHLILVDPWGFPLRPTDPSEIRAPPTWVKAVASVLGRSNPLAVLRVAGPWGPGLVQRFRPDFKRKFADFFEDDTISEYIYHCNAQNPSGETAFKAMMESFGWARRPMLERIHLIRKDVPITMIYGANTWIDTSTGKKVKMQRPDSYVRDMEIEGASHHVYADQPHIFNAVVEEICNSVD
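Test system: mouse ABHD4 enzyme, wild type. Reagent: FP-Rh fluorescent activity-based probe, added after compound pre-incubation. Timing: pre-incubation 45 min, probe exposure 60 min, at 25 °C. Technique: FP readout, ex 525 nm / em 598 nm. Benchmarks: high control S159A mutant with DMSO, low control median of compound wells.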
HTRA1 inhibitor: inhibitors of human serine peptidase HTRA1. Q92743. recombinant HTRA1, FP-rhodamine activity-based probe, fluorescence polarization. inhibition, % at 5.96 µM. actives 0.5% (n = 340,000). AID 504803; in the data active = inhibition above about 36%;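 note: 0% = enzyme with DMSO and 100% = wells lacking enzyme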
PRMT1 FP inh: blocks human protein arginine methyltransferase 1 | recombinant PRMT1, activity-based probe fluorescence polarization | actives 1.3% (n = 370,000) | inhibition, % at 2.79 µM;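 active = inhibition above about 21% made by adding two undisclosed values, limit read from the data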
SIAE primary: human SIAE inhibition, primary screen. Q9HAT2. SIAE FP-Rh probe binding, fluorescence polarization. inhibition, % at 9.66 µM. actives 0.69% (n = 370,000). AID 1053197;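 active = inhibition above a cutoff: mean of compounds within the control limits plus 3 SD of those, cut at about 17% in these data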;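 note: 0% = plate median of compound wells and 100% = probe without SIAE protein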
PRMT1 inh conf: confirmation of human PRMT1 inhibitors; shares compounds with PRMT1 FP inh; recombinant His-PRMT1, activity-based probe fluorescence polarization; inhibition, % at 2.79 µM; actives 42% (n = 3,300); AID 687036;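 active = mean inhibition across replicates above the hit cutoff derived for the earlier primary screen, cut at about 22% in these data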
ABHD4 confirm: ABHD4 (mouse) inhibition, FP confirmation; purified mABHD4, FP-Rh probe fluorescence polarization; actives 55% (n = 1,800); inhibition, % at 8.92 µM; shares compounds with ABHD4 inh;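 active = mean inhibition across replicates above the hit cutoff set in the primary screen, cut at about 30% in these data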;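 note: 0% = wild-type ABHD4 with DMSO and 100% = catalytically dead S159A mutant with DMSO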
* hit, by the source's call; . = no result given. This is a sample that favours compounds with a hit; in the whole collection about 2.9% have one here.

SMILES	TCR-CD3 inh	ATG4B inhibitor	ABHD4 inh	HTRA1 inhibitor	PRMT1 FP inh	SIAE primary	PRMT1 inh conf	ABHD4 confirm
Cc1ccc(-c2ccccc2)n1-c1ccc(C(=O)O)cc1	-9	-1	36*	-8	73*	1	-1	-8
S=C1NC(c2ccccc2)=NCN1c1ccc(Cl)cc1	5	1	2	-10	-1	-1	.	.
CCN(CC)c1ccc(C=Nn2c(-c3ccc(F)cc3)n[nH]c2=S)c(O)c1	.	.	21	.	37*	5	35*	.
NNC(=S)Nc1cccc(-c2n[nH]c(=S)o2)c1	-1	-9	35*	8	34*	0	8	22
CCn1c(C)nc2cc(C(=O)N/N=C/c3ccc(O)c(O)c3O)ccc21	66*	0	35*	32	43*	9	43*	44*
O=c1c2ccccc2sn1-c1cccc(Cl)c1	2	.	4	0	82*	-7	84*	.
COC(=O)CNC(=O)C1Nc2ccc(OC(F)(F)F)cc2C2C=CCC12 (configuration not stated)	-1	-5	47*	27	37*	5	2	-4
COc1ccc(C2=NS(=O)(=O)N(C)C(C(=O)Nc3ccc(F)cc3F)=C2)cc1	0	-12	-5	-15	85*	3	5	.
O=C1NC(c2ccccc2)=N/C1=C/c1ccco1	4	-10	9	1	34*	6	3	.
COc1cc(OC)c(C2CC(=O)N3CN(c4ccc(C)cc4)CSC3=C2C#N)cc1OC (configuration not stated)	-4	-13	17	-3	62*	-4	93*	.
CCOC(=O)[C@]12CCCC=C1N(CCCOC)C(=O)[C@@H]2CC(=O)NCC1CCCCC1	.	.	1	.	4	0	.	.
C=CCN1C(=O)[C@@H](CC(=O)NCCC(C)C)[C@]2(C(=O)OCC)CCCCC/C=C/12	.	.	2	.	5	2	.	.
O=C(NCCc1ccccc1)OCc1cn(-c2c(F)cccc2F)nn1	.	.	1	.	-4	3	.	.
O=S(=O)(Nc1nc(-c2ccco2)c(-c2ccco2)s1)c1ccc(F)cc1F	11	.	47*	5	45*	-1	20	12
Cc1cc(-c2cc(NC(=O)Cc3c[nH]c4ccccc34)ccc2Nc2cccnc2)ccc1F	-5	.	16	.	3	10	.	.
C/C(=N\Nc1cccc(C(=O)O)c1)c1ccc(Cl)s1	-2	19	40*	-3	42*	-6	10	45*
CCc1nc2ccc(C(=O)NCCc3ccccn3)cn2c1N(C)Cc1nccs1	1	.	1	.	-1	6	.	.
Cc1ccccc1N1C(=O)C(Cl)=C(N2CCOCC2)C1=O	0	-7	4	0	8	5	.	.
O=C1C=CC(=Nc2cccc3c2C(=O)c2ccccc2-3)O1	.	7	.	-7	.	.	.	.
Cn1c(C(=O)NN)cc2cc(Oc3ccccc3)ccc21	-12	5	-9	-2	6	-9	.	.
COCCNC(=O)Nc1ccc2nc(-c3cccs3)c(-c3cccs3)nc2c1	-6	18	-36	-42	3	-13	.	.
Cc1oc(-c2cccc(Cl)c2)nc1CS(=O)(=O)CC(=O)NCCN1CCOCC1	5	-13	-1	0	-4	3	.	.
COC(=O)c1ccc(NCc2c(O)ccc(O)c2Br)cc1Cl	-2	-5	31*	-14	82*	12	15	37*
CCCCCC(=O)Nc1cc(S(=O)(=O)O)cc2cc(S(=O)(=O)O)cc(O)c12	16	43*	49*	23	45*	11	57*	64*
Cc1cc(C)n(CCc2nc(-c3ccco3)cs2)n1	11	-5	4	9	40*	7	57*	.
Cc1ccc(-c2cc(C(=O)Nc3cccnc3)c3ccccc3n2)o1	6	-7	3	-1	46*	-2	12	.
